Laboratory results as given in ChEMBL document CHEMBL1151810, “Bioassay-guided isolation of xanthones and polycyclic prenylated acylphloroglucinols from Garcinia oblongifolia” (J Nat Prod, 2009).
The source made the active and inactive calls. The rule behind the calls is not given here.

Legend:
HeLa C3 [1] = experiment: Induction of apoptosis in human HeLaC3 cells assessed as reduction of yellow fluorescent protein/cyan fluorescent protein emission ratio below 3 at 500 nM after 24 hrs using fluorescent plate reader
HeLa C3 [2] = experiment: Induction of apoptosis in human HeLaC3 cells assessed as reduction of yellow fluorescent protein/cyan fluorescent protein emission ratio below 3 at 500 nM after 48 hrs using fluorescent plate reader
HeLa C3 [3] = experiment: Induction of apoptosis in human HeLaC3 cells assessed as shrinkage and detached morphology at 500 nM after 72 hrs
HeLa C3 [4] = experiment: Induction of apoptosis in human HeLaC3 cells assessed as shrinkage and detached morphology at 500 nM after 48 hrs
HeLa C3 [5] = experiment: Induction of apoptosis in human HeLaC3 cells assessed as shrinkage and detached morphology at 500 nM after 24 hrs
HeLa C3 [6] = experiment: Induction of apoptosis in human HeLaC3 cells assessed as reduction of yellow fluorescent protein/cyan fluorescent protein emission ratio below 3 at 500 nM after 72 hrs using fluorescent plate reader
HeLa C3 [7] = experiment: Induction of apoptosis in human HeLaC3 cells assessed as reduction of yellow fluorescent protein/cyan fluorescent protein emission ratio below 3 at 20 uM after 24 hrs using fluorescent plate reader; type: functional, cell-based
Outline: (§1)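 HeLa-C3 cells express a caspase-3-cleavable CFP/YFP biosensor and are grown in MEM with 10% FBS and penicillin/streptomycin at 37 °C, 5% CO2. Seed 7500 cells per well and incubate 12-16 h. Take a 0 h read (ex 440 nm; em 486 nm CFP, 535 nm YFP), then replace the medium with compound-containing medium; include cell-free background wells. Read repeatedly up to 72 h. A YFP/CFP ratio below 3 scores as apoptotic. Triplicate wells, three experiments; 0.1% DMSO negative control.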

HeLa C3 [8] = experiment: Induction of apoptosis in human HeLaC3 cells assessed as reduction of yellow fluorescent protein/cyan fluorescent protein emission ratio below 3 at 20 uM after 72 hrs using fluorescent plate reader; type: functional, cell-based
Outline: as §1

HeLa C3 [9] = experiment: Induction of apoptosis in human HeLaC3 cells assessed as reduction of yellow fluorescent protein/cyan fluorescent protein emission ratio below 3 at 20 uM after 48 hrs using fluorescent plate reader; type: functional, cell-based
Outline: as §1

HeLa C3 [10] = experiment: Induction of apoptosis in human HeLaC3 cells assessed as shrinkage and detached morphology at 20 uM after 48 hrs; type: functional, cell-based
HeLa C3 [11] = experiment: Induction of apoptosis in human HeLaC3 cells assessed as shrinkage and detached morphology at 20 uM after 24 hrs; type: functional, cell-based
HeLa C3 [12] = experiment: Induction of apoptosis in human HeLaC3 cells assessed as shrinkage and detached morphology at 20 uM after 72 hrs; type: functional, cell-based

**Q.** With `CC(=O)O[C@H]1C(=O)[C@@]2(C)[C@H]([C@H](OC(=O)c3ccccc3)[C@]3(O)C[C@H](OC(=O)[C@H](O)[C@@H](NC(=O)c4ccccc4)c4ccccc4)C(C)=C1C3(C)C)[C@]1(OC(C)=O)CO[C@@H]1C[C@@H]2O` as the compound, how does the Activity (HeLa C3 [1]) read?
**A.** Its Activity is “inactive”.

**Q.** And the Activity (HeLa C3 [2])?
**A.** Its Activity is “Active”.

**Q.** And the Activity (HeLa C3 [3])?
**A.** The Activity was “Active”.

**Q.** And the Activity (HeLa C3 [4])?
**A.** Its Activity is “Active”.

**Q.** And the Activity (HeLa C3 [5])?
**A.** The Activity was “Active”.

**Q.** And the Activity (HeLa C3 [6])?
**A.** The Activity was “Active”.

**Q.** With `CC(C)=CCC/C(C)=C/C[C@@H]1C[C@]2(CC=C(C)C)C(=O)[C@@](CC=C(C)C)(C(=O)C(C(=O)c3ccc(O)c(O)c3)=C2O)C1(C)C` as the compound, how does the Activity (HeLa C3 [7]) read?
**A.** Its Activity is “inactive”.

**Q.** And the Activity (HeLa C3 [8])?
**A.** Its Activity is “Active”.

**Q.** And the Activity (HeLa C3 [9])?
**A.** The Activity was “Active”.

**Q.** With `CC(C)=CCC/C(C)=C/C[C@H]1C[C@@]2(CC=C(C)C)C(=O)c3c(oc4cc(O)c(O)cc4c3=O)[C@](CC=C(C)C)(C2=O)C1(C)C` as the compound, how does the Activity (HeLa C3 [7]) read?
**A.** Its Activity is “inactive”.

**Q.** And the Activity (HeLa C3 [8])?
**A.** The Activity was “Active”.

**Q.** What about the Activity (HeLa C3 [9]) of the same compound?
**A.** Its Activity is “Active”.

**Q.** Which results are given for `CC1(C)C=Cc2cc3c(=O)c4c(O)cc(O)cc4oc3c(O)c2O1`?
**A.** Activity (HeLa C3 [7]): inactive; Activity (HeLa C3 [8]): Active; Activity (HeLa C3 [9]): inactive

**Q.** How did the Activity (HeLa C3 [7]) turn out when `CC(C)=CCC/C(C)=C/C[C@H]1C[C@]2(C/C=C(\C)CCC=C(C)C)C(=O)[C@@](CC=C(C)C)(C(=O)C(C(=O)c3ccc(O)c(O)c3)=C2O)C1(C)C` was run?
**A.** The Activity was “inactive”.

**Q.** What about the Activity (HeLa C3 [8]) of the same compound?
**A.** The Activity was “Active”.

**Q.** And the Activity (HeLa C3 [9])?
**A.** The Activity was “inactive”.

**Q.** For `CC(C)=CCC/C(C)=C/C[C@@H]1C[C@@]2(CC=C(C)C)C(=O)c3c(oc4cc(O)c(O)cc4c3=O)[C@](CC=C(C)C)(C2=O)C1(C)C`, which Activity (HeLa C3 [7]) is on record?
**A.** Its Activity is “inactive”.

**Q.** And the Activity (HeLa C3 [8])?
**A.** Its Activity is “Active”.

**Q.** And the Activity (HeLa C3 [9])?
**A.** The Activity was “Active”.

**Q.** What does the source list for `COc1cc(O)c2c(=O)c3c(CC=C(C)C)cc(O)c(O)c3oc2c1C/C=C(\C)CCC=C(C)C`?
**A.** Activity (HeLa C3 [7]): inactive; Activity (HeLa C3 [8]): Active; Activity (HeLa C3 [9]): Active

**Q.** Which Activity (HeLa C3 [7]) does the source give for `CC(C)=CCC/C(C)=C/C[C@@H]1C[C@]2(CC=C(C)C)C(=O)[C@@](CC=C(C)C)(C(=O)C(C(=O)c3ccc(O)c(O)c3)=C2O)[C@@]1(C)CCC=C(C)C` here?
**A.** The Activity was “Active”.

**Q.** And the Activity (HeLa C3 [10])?
**A.** Its Activity is “Active”.

**Q.** What about the Activity (HeLa C3 [11]) of the same compound?
**A.** The Activity was “Active”.

**Q.** What about the Activity (HeLa C3 [12]) of the same compound?
**A.** The Activity was “Active”.

**Q.** What about the Activity (HeLa C3 [8]) of the same compound?
**A.** The Activity was “Active”.

**Q.** What about the Activity (HeLa C3 [9]) of the same compound?
**A.** The Activity was “Active”.

**Q.** For `COc1cc(O)c2c(=O)c3ccc(O)c(O)c3oc2c1CCC(C)(C)O`, which Activity (HeLa C3 [7]) is on record?
**A.** The Activity was “inactive”.

**Q.** And the Activity (HeLa C3 [8])?
**A.** Its Activity is “Active”.

**Q.** And the Activity (HeLa C3 [9])?
**A.** The Activity was “inactive”.
